≈ marks a conversion by molar mass, not a printed value. Calls of active or inactive are those of the source. No cut-off for these calls is given here.
Experiments:
Escherichia coli [1] = assay: Antibacterial activity against Escherichia coli ATCC 25922 at 1 ug/ml after 24 hrs; format: functional, organism-based
How it was run: (§1)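 Organisms grown overnight at 37 °C in buffered glucose broth. A loopful (5 mm diameter) was added to buffered glucose broth containing the test compound and incubated at 37 °C for 24 h. Growth was scored against the untreated control as total inhibition, poor, medium or confluent growth.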

Candida albicans = assay: Antifungal activity against Candida albicans MTCC 1637 at 30 ug/ml by cup-plate agar diffusion method; format: functional; settings: for zone of inhibition at 30 µg/mL: read-out: DIZ
How it was run: (§2)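 Cup-plate agar diffusion assay against the fungal strains, with amphotericin B as the reference standard.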

Bacillus subtilis [2] = assay: Antibacterial activity against Bacillus subtilis MTCC 121 at 100 ug/ml after 24 hrs; format: functional, organism-based; how it was run: as §1
Escherichia coli [3] = assay: Antibacterial activity against Escherichia coli ATCC 25922 at 500 ug/ml after 24 hrs; format: functional, organism-based; how it was run: as §1
Escherichia coli [4] = assay: Antibacterial activity against Escherichia coli ATCC 25922 at 200 ug/ml after 24 hrs; format: functional, organism-based; how it was run: as §1
Escherichia coli [5] = assay: Antibacterial activity against Escherichia coli ATCC 25922 after 24 hrs; format: functional
Bacillus subtilis [6] = assay: Antibacterial activity against Bacillus subtilis MTCC 121 at 200 ug/ml after 24 hrs; format: functional, organism-based; how it was run: as §1
Bacillus subtilis [7] = assay: Antibacterial activity against Bacillus subtilis MTCC 121 after 24 hrs; format: functional
Bacillus subtilis [8] = assay: Antibacterial activity against Bacillus subtilis MTCC 121 at 500 ug/ml after 24 hrs; format: functional, organism-based; how it was run: as §1
Aspergillus flavus = assay: Antifungal activity against Aspergillus flavus AIIMS isolate at 30 ug/ml by cup-plate agar diffusion method; format: functional; settings: for zone of inhibition at 30 µg/mL: read-out: DIZ; how it was run: as §2
Escherichia coli [9] = assay: Antibacterial activity against Escherichia coli ATCC 25922 at 100 ug/ml after 24 hrs; format: functional, organism-based; how it was run: as §1
Bacillus subtilis [10] = assay: Antibacterial activity against Bacillus subtilis MTCC 121 at 1 ug/ml after 24 hrs; format: functional, organism-based; how it was run: as §1
Aspergillus niger = assay: Antifungal activity against Aspergillus niger AIIMS isolate at 30 ug/ml by cup-plate agar diffusion method; format: functional; settings: for zone of inhibition at 30 µg/mL: read-out: DIZ; how it was run: as §2
Bacillus subtilis [11] = assay: Antibacterial activity against Bacillus subtilis MTCC 121 at 10 ug/ml after 24 hrs; format: functional, organism-based; how it was run: as §1
Escherichia coli [12] = assay: Antibacterial activity against Escherichia coli ATCC 25922 at 10 ug/ml after 24 hrs; format: functional, organism-based; how it was run: as §1

SMILES	inhibition (Escherichia coli [1])	zone of inhibition at 30 µg/mL (Candida albicans) [mm]	inhibition (Bacillus subtilis [2])	inhibition (Escherichia coli [3])	inhibition (Escherichia coli [4])	MIC (Escherichia coli [5]; ATCC 25922, 24 h) [µg/mL]	inhibition (Bacillus subtilis [6])	MIC (Bacillus subtilis [7]; MTCC 121, 24 h) [µg/mL]	inhibition (Bacillus subtilis [8])	zone of inhibition at 30 µg/mL (Aspergillus flavus) [mm]	inhibition (Escherichia coli [9])	inhibition (Bacillus subtilis [10])	zone of inhibition at 30 µg/mL (Aspergillus niger) [mm]	inhibition (Bacillus subtilis [11])	inhibition (Escherichia coli [12])	further results
Cc1ccccc1C1C(Cl)C(=O)N1c1nnc(Cn2c(C)nc3ccccc32)s1 (configuration not stated)	inactive	10	Active	Active	Active	100 (≈ 236 µM)	Active	100 (≈ 236 µM)	Active	< 10	Active	inactive	16	–	–	–
Cc1ccc(C2C(Cl)C(=O)N2c2nnc(Cn3c(C)nc4ccccc43)s2)cc1 (configuration not stated)	inactive	< 10	–	Active	–	500 (≈ 1180 µM)	–	500 (≈ 1180 µM)	Active	16	–	inactive	10	inactive	–	–
Cc1nc2ccccc2n1Cc1nnc(/N=C/c2ccc(Cl)cc2)s1	inactive	10	inactive	inactive	inactive	–	inactive	–	–	< 10	inactive	inactive	10	inactive	inactive	MIC (Escherichia coli [5]): inactive; MIC (Bacillus subtilis [7]): inactive; Activity (Bacillus subtilis [8]): inactive
Cc1nc2ccccc2n1Cc1nnc(N2C(=O)C(Cl)C2c2ccccc2O)s1 (configuration not stated)	inactive	10	Active	Active	Active	200 (≈ 470 µM)	Active	100 (≈ 235 µM)	Active	10	–	–	16	–	–	–
Cc1nc2ccccc2n1Cc1nnc(N2C(=O)C(Cl)C2c2ccc(N)cc2)s1 (configuration not stated)	inactive	16	Active	Active	Active	200 (≈ 471 µM)	Active	100 (≈ 235 µM)	Active	10	–	–	10	–	–	–
Cc1nc2ccccc2n1Cc1nnc(/N=C/c2ccccc2Cl)s1	inactive	–	Active	Active	Active	100 (≈ 272 µM)	Active	100 (≈ 272 µM)	Active	–	Active	inactive	–	–	–	diameter of the inhibition zone (DIZ) (Candida albicans): inactive; diameter of the inhibition zone (DIZ) (Aspergillus flavus): inactive; diameter of the inhibition zone (DIZ) (Aspergillus niger): inactive
COc1ccc(/C=N/c2nnc(Cn3c(C)nc4ccccc43)s2)cc1	inactive	10	Active	Active	Active	200 (≈ 550 µM)	Active	100 (≈ 275 µM)	Active	16	–	inactive	16	–	inactive	–
Cc1nc2ccccc2n1Cc1nnc(N2C(=O)C(Cl)C2c2ccccc2Cl)s1 (configuration not stated)	inactive	–	–	Active	Active	100 (≈ 225 µM)	Active	200 (≈ 450 µM)	Active	–	Active	inactive	–	inactive	–	diameter of the inhibition zone (DIZ) (Candida albicans): inactive; diameter of the inhibition zone (DIZ) (Aspergillus flavus): inactive; diameter of the inhibition zone (DIZ) (Aspergillus niger): inactive
Cc1nc2ccccc2n1Cc1nnc(/N=C/c2ccc(O)cc2)s1	inactive	16	–	Active	Active	200 (≈ 572 µM)	Active	200 (≈ 572 µM)	Active	16	–	inactive	16	–	–	–
Cc1nc2ccccc2n1Cc1nnc(/N=C/c2ccccc2O)s1	inactive	–	Active	Active	Active	200 (≈ 572 µM)	Active	100 (≈ 286 µM)	Active	–	–	inactive	–	–	inactive	diameter of the inhibition zone (DIZ) (Candida albicans): inactive; diameter of the inhibition zone (DIZ) (Aspergillus flavus): inactive; diameter of the inhibition zone (DIZ) (Aspergillus niger): inactive
Cc1nc2ccccc2n1Cc1nnc(N2C(=O)C(Cl)C2c2ccc(O)cc2)s1 (configuration not stated)	inactive	16	–	Active	–	500 (≈ 1170 µM)	Active	200 (≈ 470 µM)	Active	16	–	–	16	–	inactive	–
Cc1nc2ccccc2n1Cc1nnc(/N=C/c2ccc(N)cc2)s1	inactive	16	Active	Active	Active	200 (≈ 574 µM)	Active	100 (≈ 287 µM)	Active	10	–	inactive	22	–	–	–
C[C@@H]1[C@H](O)[C@@H](C)/C=C/C=C/C=C/C=C/C=C/C=C/C=C/[C@H](O[C@@H]2O[C@H](C)[C@@H](O)[C@H](N)[C@@H]2O)C[C@@H]2O[C@](O)(C[C@@H](O)C[C@@H](O)[C@H](O)CC[C@@H](O)C[C@@H](O)CC(=O)O[C@H]1C)C[C@H](O)[C@H]2C(=O)O [AMPHOTERICIN B]	–	22	–	–	–	–	–	–	–	22	–	–	22	–	–	–
CC1(C)S[C@@H]2[C@H](NC(=O)[C@H](N)c3ccccc3)C(=O)N2[C@H]1C(=O)O [AMPICILLIN]	–	–	Active	Active	Active	10 (≈ 28.6 µM)	Active	10 (≈ 28.6 µM)	Active	–	Active	–	–	Active	Active	–
Cc1nc2ccccc2n1Cc1nnc(/N=C/c2ccc(Br)cc2)s1	inactive	–	–	Active	–	500 (≈ 1210 µM)	–	500 (≈ 1210 µM)	Active	–	–	inactive	–	inactive	inactive	diameter of the inhibition zone (DIZ) (Candida albicans): inactive; diameter of the inhibition zone (DIZ) (Aspergillus flavus): inactive; diameter of the inhibition zone (DIZ) (Aspergillus niger): inactive
Cc1nc2ccccc2n1Cc1nnc(/N=C/c2ccccc2)s1	inactive	16	Active	Active	Active	200 (≈ 600 µM)	Active	100 (≈ 300 µM)	Active	22	–	inactive	22	–	–	–
Cc1ccccc1/C=N/c1nnc(Cn2c(C)nc3ccccc32)s1	inactive	10	–	Active	Active	100 (≈ 288 µM)	Active	200 (≈ 576 µM)	Active	< 10	Active	inactive	10	inactive	–	–
Cc1nc2ccccc2n1Cc1nnc(N2C(=O)C(Cl)C2c2cccc(O)c2)s1 (configuration not stated)	inactive	–	–	Active	–	500 (≈ 1170 µM)	Active	200 (≈ 470 µM)	Active	–	–	inactive	–	–	–	diameter of the inhibition zone (DIZ) (Candida albicans): inactive; diameter of the inhibition zone (DIZ) (Aspergillus flavus): inactive; diameter of the inhibition zone (DIZ) (Aspergillus niger): inactive
Cc1nc2ccccc2n1Cc1nnc(N2C(=O)C(Cl)C2c2ccccc2)s1 (configuration not stated)	inactive	16	–	Active	–	500 (≈ 1220 µM)	Active	200 (≈ 488 µM)	Active	16	–	inactive	10	inactive	inactive	–
COc1ccc(C2C(Cl)C(=O)N2c2nnc(Cn3c(C)nc4ccccc43)s2)cc1 (configuration not stated)	inactive	10	–	Active	Active	200 (≈ 455 µM)	Active	200 (≈ 455 µM)	Active	< 10	–	inactive	< 10	–	–	–
